Measured values taken from ChEMBL document CHEMBL4834402, “Discovery of TAK-981, a First-in-Class Inhibitor of SUMO-Activating Enzyme for the Treatment of Cancer” (J Med Chem, 2021).

Assays:
[1] = AUC in rat plasma at 1 mg/kg, iv; format: ADME, organism-based; design: dose 1 mg/kg
[2] = target: T1, SUMO-activating enzyme (Homo sapiens, UniProt Q9UBT2); test: Inhibition of SAE in human HCT116 cells assessed as redistribution of SUMO2/3 proteins from nucleus to cytosol preincubated for 2 hrs followed by compound washout and measured after 8 hrs by immunofluorescence assay; format: cell-based, HCT-116
Procedure, shortened: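 Washout format of the SUMO2/3 immunofluorescence assay in HCT116 cells. Cells were exposed to a range of concentrations for 2 h, then washed free of compound.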

[3] = target: Carbonic anhydrase 2 (Homo sapiens, UniProt P00918); test: Inhibition of recombinant human CA2 expressed in Escherichia coli using fluorescein diacetate as substrate at […] by fluorometric esterase assay
[4] = target: T2, NEDD8 activating enzyme (Homo sapiens, UniProt Q8TBC4); test: Inhibition of recombinant NAE (unknown origin) in presence of ATP at Km concentration by HTRF assay; format: protein-complex assay
T2 sequence (Q8TBC4 whole entry): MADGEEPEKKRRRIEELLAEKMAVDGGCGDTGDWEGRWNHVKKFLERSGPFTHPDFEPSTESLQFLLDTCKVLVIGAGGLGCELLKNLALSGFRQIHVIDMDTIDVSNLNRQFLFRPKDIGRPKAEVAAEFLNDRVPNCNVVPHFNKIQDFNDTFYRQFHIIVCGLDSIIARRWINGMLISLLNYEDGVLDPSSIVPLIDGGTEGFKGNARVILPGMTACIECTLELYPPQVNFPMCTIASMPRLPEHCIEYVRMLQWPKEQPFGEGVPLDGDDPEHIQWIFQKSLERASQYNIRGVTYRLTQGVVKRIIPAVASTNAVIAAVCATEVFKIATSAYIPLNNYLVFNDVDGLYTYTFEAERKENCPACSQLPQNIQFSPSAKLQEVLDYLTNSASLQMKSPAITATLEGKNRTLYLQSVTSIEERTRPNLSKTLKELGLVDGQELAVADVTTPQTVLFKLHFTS
T2 sequence (Q13564 whole entry): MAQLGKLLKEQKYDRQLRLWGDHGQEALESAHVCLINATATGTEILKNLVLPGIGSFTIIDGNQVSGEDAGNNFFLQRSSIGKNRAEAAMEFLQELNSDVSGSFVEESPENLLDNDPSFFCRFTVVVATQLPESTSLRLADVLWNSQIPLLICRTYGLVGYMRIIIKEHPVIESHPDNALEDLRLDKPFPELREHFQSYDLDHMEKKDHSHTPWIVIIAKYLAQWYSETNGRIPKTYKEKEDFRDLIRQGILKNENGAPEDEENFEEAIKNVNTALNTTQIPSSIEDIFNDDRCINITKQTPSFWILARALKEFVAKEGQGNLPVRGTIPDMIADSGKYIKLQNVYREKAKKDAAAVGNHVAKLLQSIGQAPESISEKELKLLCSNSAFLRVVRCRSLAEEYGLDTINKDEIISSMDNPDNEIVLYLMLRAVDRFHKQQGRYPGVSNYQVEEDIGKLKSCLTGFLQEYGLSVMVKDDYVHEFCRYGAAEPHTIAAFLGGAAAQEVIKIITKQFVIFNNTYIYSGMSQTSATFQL

[5] = target: T1, SUMO-activating enzyme; test: Inhibition of recombinant SAE (unknown origin) assessed as reduction in transfer of SUMO1 to UBC9 using SUMO1 as a substrate in presence of ATP at Km concentration by HTRF assay; format: protein-complex assay
Procedure, shortened: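 HTRF transthiolation assay measuring transfer of SUMO1 to UBC9, the E2 for SAE.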

T1 sequence (Q9UBE0 whole entry): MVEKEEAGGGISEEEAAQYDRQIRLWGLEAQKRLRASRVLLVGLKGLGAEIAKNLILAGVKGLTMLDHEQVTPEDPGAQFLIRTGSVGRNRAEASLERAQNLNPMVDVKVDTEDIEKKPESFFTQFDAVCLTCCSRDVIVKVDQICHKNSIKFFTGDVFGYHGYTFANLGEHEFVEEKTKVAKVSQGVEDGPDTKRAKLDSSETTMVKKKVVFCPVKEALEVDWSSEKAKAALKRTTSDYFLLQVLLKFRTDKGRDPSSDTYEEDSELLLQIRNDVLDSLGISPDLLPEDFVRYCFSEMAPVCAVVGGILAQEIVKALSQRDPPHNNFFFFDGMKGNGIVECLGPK
T1 sequence (Q9UBT2 whole entry): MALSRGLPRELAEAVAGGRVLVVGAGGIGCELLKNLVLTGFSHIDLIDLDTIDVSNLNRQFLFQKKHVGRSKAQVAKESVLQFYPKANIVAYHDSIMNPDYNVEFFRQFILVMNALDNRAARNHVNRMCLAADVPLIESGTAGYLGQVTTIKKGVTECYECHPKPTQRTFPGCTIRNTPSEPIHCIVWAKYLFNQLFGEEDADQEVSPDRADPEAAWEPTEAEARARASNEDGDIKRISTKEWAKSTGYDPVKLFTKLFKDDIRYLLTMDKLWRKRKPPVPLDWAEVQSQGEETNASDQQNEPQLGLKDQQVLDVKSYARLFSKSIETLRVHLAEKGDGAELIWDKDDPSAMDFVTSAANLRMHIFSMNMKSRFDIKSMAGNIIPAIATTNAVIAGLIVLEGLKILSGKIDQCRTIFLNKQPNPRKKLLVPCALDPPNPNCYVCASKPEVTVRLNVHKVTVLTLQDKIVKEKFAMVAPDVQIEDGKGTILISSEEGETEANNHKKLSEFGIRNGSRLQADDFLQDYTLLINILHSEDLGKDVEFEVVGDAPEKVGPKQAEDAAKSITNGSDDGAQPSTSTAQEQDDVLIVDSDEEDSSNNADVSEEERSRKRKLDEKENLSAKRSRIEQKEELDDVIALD

AUC [1]: 0.5 µM·h
IC50 [3]: 20 nM
IC50 [4]: 960 nM
Compound: Cc1sc(C(=O)c2cncnc2N[C@@H]2C[C@H](COS(N)(=O)=O)[C@@H](O)C2)cc1[C@@H]1NCCc2ccc(Cl)cc21
IC50 [2]: 46 nM
IC50 [5]: 1 nM
